# Reference: ChEMBL document CHEMBL1157544, “New benzophenone-derived bisphosphonium salts as leishmanicidal leads targeting mitochondria through inhibition of respiratory complex II” (2010)
# The source made the active and inactive calls. The rule behind the calls is not given here.
# Legend:
# Leishmania pifanoi = test: Antileishmanial activity against Leishmania pifanoi MHOM/VE/60/Ltrod after 96 hrs by MTT assay; format: functional
# How it was run: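 Axenic amastigotes harvested at late exponential phase, washed twice in HBSS plus 10 mM D-glucose (pH 7.2) and set at 2 × 10^7 cells/mL. Drug exposure 4 h at 32 °C, then washed. Regrowth 96 h at 32 °C in growth medium without phenol red, followed by MTT (1 mg/mL) reduction for 2 h at 32 °C. LC50 taken from sigmoidal curves; triplicates ± SD.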
# Leishmania donovani [1] = test: Antileishmanial activity against Leishmania donovani MHOM/SC/00/1S-2D promastigotes after 48 hrs by MTT assay; format: functional
# How it was run: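 Late-exponential promastigotes washed twice in HBSS plus 10 mM D-glucose (pH 7.2) and resuspended at 2 × 10^7 cells/mL. Drug exposure 4 h at 25 °C, then cells washed to remove unbound drug. Regrowth 48 h at 25 °C in growth medium without phenol red, followed by MTT (1 mg/mL) reduction for 2 h at 25 °C. LC50 taken from sigmoidal inhibition curves; mean of triplicates ± SD.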
# Leishmania donovani [2] = test: Antileishmanial activity against Leishmania donovani MHOM/SC/00/1S-2D promastigotes assessed as rhodamine 123 accumulation at LC50 by mitochondrial membrane potential assay; format: functional
# How it was run: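 Promastigotes held overnight in growth medium with each compound at its LC50, then loaded with 0.3 μg/mL rhodamine 123. Dye uptake measured by flow cytometry (ex 488/em 525 nm) and expressed as percent of untreated cells. 1 mM KCN used as the fully depolarized control.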
# Leishmania donovani [3] = test: Decrease in intracellular ATP level in Leishmania donovani MHOM/SC/00/1S-2D promastigotes assessed as luminescence at 0.6 to 8 uM; format: functional, organism-based
# How it was run: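 3-Luc promastigotes expressing cytoplasmic firefly luciferase, 2 × 10^7/mL in HBSS-Glc, loaded with 25 μM DMNPE-luciferin (final). Compound added at the luminescence plateau, counted as time zero and 100%. Luminescence recorded 80 min, averaged every 4 s, and normalized to untreated parasites.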
# Leishmania donovani [4] = test: Antileishmanial activity against digitonized Leishmania donovani MHOM/SC/00/1S-2D promastigotes assessed as inhibition of oxygen consumption at 16 uM; format: functional, organism-based
# How it was run: (§1)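 Clark electrode at 25 °C. Promastigotes at 10^8 cells/mL in respiration buffer with 5 mM succinate and 1 mg/mL fatty-acid-free BSA. Cells permeabilized with 60 μM digitonin, then 100 μM ADP added for state 3. After a steady rate, compound added, then 10 μM FCCP, 0.1 mM TMPD + 1.7 mM ascorbate, 6.7 mM α-glycerophosphate, 2 mM malonate or 1 μM antimycin A. Rates taken from trace slopes.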
# Leishmania donovani [5] = test: Induction of apoptosis in Leishmania donovani MHOM/SC/00/1S-2D promastigotes assessed as apoptotic cells at 2.5 uM propidium iodide fluorescence cytofluorometry; format: functional
# How it was run: (§2)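 Promastigotes incubated overnight with the compound, then stained with 50 μg/mL propidium iodide. The sub-G1 peak was measured by flow cytometry. 15 μM miltefosine under identical conditions served as the positive control.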
# Leishmania donovani [6] = test: Antileishmanial activity against digitonized Leishmania donovani MHOM/SC/00/1S-2D promastigotes assessed as inhibition of oxygen consumption at 16 uM in presence of FCCP mitochondrial uncoupler; format: functional, organism-based; how it was run: as §1
# Leishmania donovani [7] = test: Antileishmanial activity against digitonized Leishmania donovani MHOM/SC/00/1S-2D promastigotes assessed as restoration of oxygen consumption at 16 uM in presence of TMPD-ascorbate; format: functional; how it was run: as §1
# Leishmania donovani [8] = test: Antileishmanial activity against Leishmania donovani MHOM/SC/00/1S-2D promastigotes assessed as plasma membrane integrity at 25 uM; format: functional, organism-based
# How it was run: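 SYTOX green uptake. Promastigotes (2 × 10^7/mL) in HBSS-Glc were preincubated with 1 μM dye before compound was added. Fluorescence read at ex 485/em 520 nm. Full permeation was defined by 0.1% Triton X-100.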
# Leishmania donovani [9] = test: Antileishmanial activity against digitonized Leishmania donovani MHOM/SC/00/1S-2D promastigotes assessed as restoration of oxygen consumption at 16 uM in presence of alpha-glycerophosphate; format: functional, organism-based; how it was run: as §1
# Leishmania donovani [10] = test: Induction of apoptosis in Leishmania donovani MHOM/SC/00/1S-2D promastigotes assessed as apoptotic cells at 1 uM propidium iodide fluorescence cytofluorometry; format: functional; how it was run: as §2
# Leishmania donovani [11] = test: Antileishmanial activity against Leishmania donovani MHOM/SC/00/1S-2D promastigotes assessed as inhibition of proliferation at 5 um after 4 hrs; format: functional
# How it was run: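 Promastigotes washed into HBSS-Glc pH 7.2 at 2 × 10^7 cells/mL and exposed to drug for 4 h at 25 °C. Cells then washed and left to grow 48 h at 25 °C in growth medium without phenol red. Growth read by MTT reduction (1 mg/mL, 2 h). Triplicate samples.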
# Leishmania donovani [12] = test: Induction of morphological changes in Leishmania donovani MHOM/SC/00/1S-2D promastigotes assessed as mitochondrial kinetoplast at 5 uM after 4 hrs; format: functional, organism-based
# How it was run: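 Promastigotes treated 4 h under the standard conditions, washed in PBS and fixed in 5% glutaraldehyde. Post-fixed in 2.5% OsO4 for 1 h, dehydrated through graded ethanol and propylene oxide, embedded in Epon 812 and imaged by transmission electron microscopy.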
# Leishmania donovani [13] = test: Induction of apoptosis in Leishmania donovani MHOM/SC/00/1S-2D promastigotes assessed as apoptotic cells at 15 uM propidium iodide fluorescence cytofluorometry; format: functional; how it was run: as §2
Structure (SMILES),LC50 (Leishmania pifanoi) [µM],LC50 (Leishmania donovani [1]) [µM],Activity (Leishmania donovani [2]) [%],other results
O=C(c1ccc(C[P+](c2ccccc2)(c2ccccc2)c2ccccc2)cc1)c1ccc(C[P+](c2ccccc2)(c2ccccc2)c2ccccc2)cc1.[Br-].[Br-],1.53,2.73,67.25,–
CC[P+](CC)(CC)Cc1ccc(C(=O)c2ccc(C[P+](CC)(CC)CC)cc2)cc1,> 50,> 50,–,–
Cc1ccccc1[P+](Cc1ccc(C(=O)c2ccc(C[P+](c3ccccc3)(c3ccccc3)c3ccccc3C)cc2)cc1)(c1ccccc1)c1ccccc1.[Br-].[Br-],1.51,1.9,55.75,–
C[P+](C)(Cc1ccc(C(=O)c2ccc(C[P+](C)(C)c3ccccc3)cc2)cc1)c1ccccc1,> 50,> 50,–,–
CC[P+](Cc1ccc(C(=O)c2ccc(C[P+](CC)(c3ccccc3)c3ccccc3)cc2)cc1)(c1ccccc1)c1ccccc1.[Br-].[Br-],14,6.9,100,–
Cc1ccc([P+](Cc2ccc(C(=O)c3ccc(C[P+](c4ccccc4)(c4ccccc4)c4ccc(C)cc4)cc3)cc2)(c2ccccc2)c2ccccc2)cc1.[Br-].[Br-],1.38,1.2,53.25,–
CC(C)C[P+](Cc1ccc(C(=O)c2ccc(C[P+](CC(C)C)(CC(C)C)CC(C)C)cc2)cc1)(CC(C)C)CC(C)C,> 50,> 50,–,–
C[P+](C)(C)Cc1ccc(C(=O)c2ccc(C[P+](C)(C)C)cc2)cc1,> 50,> 50,–,–
O=C(c1ccc(C[P+](C2CCCCC2)(C2CCCCC2)C2CCCCC2)cc1)c1ccc(C[P+](C2CCCCC2)(C2CCCCC2)C2CCCCC2)cc1.[Br-].[Br-],1.67,3.3,42,–
CC(C)[P+](Cc1ccc(C(=O)c2ccc(C[P+](C(C)C)(C(C)C)C(C)C)cc2)cc1)(C(C)C)C(C)C,> 50,> 50,–,–
CCCCCCCC[P+](CCCCCCCC)(CCCCCCCC)Cc1ccc(C(=O)c2ccc(C[P+](CCCCCCCC)(CCCCCCCC)CCCCCCCC)cc2)cc1.[Br-].[Br-],1.37,5.66,10.8,–
CCCCC[P+](CCCCC)(CCCCC)Cc1ccc(C(=O)c2ccc(C[P+](CCCCC)(CCCCC)CCCCC)cc2)cc1.[Br-].[Br-],0.97,1.09,48,Activity (Leishmania donovani [3]): Active; Activity (Leishmania donovani [4]): Active; Activity (Leishmania donovani [5]): 34.5%; Activity (Leishmania donovani [6]): Active; Activity (Leishmania donovani [7]): 50%; Activity (Leishmania donovani [8]): inactive; Activity (Leishmania donovani [9]): Active; Activity (Leishmania donovani [10]): 22.1%; inhibition (INH) (Leishmania donovani [11]): 80%; Activity (Leishmania donovani [12]): Active; Activity (Leishmania donovani [13]): 24.9%
CCCCCCCCCCCCCCCCOP(=O)([O-])OCC[N+](C)(C)C [MILTEFOSINE],26.3,12.5,75,–
CCC[P+](CCC)(CCC)Cc1ccc(C(=O)c2ccc(C[P+](CCC)(CCC)CCC)cc2)cc1,> 50,> 50,–,–
O=C(c1ccc(C[P+](c2ccco2)(c2ccco2)c2ccco2)cc1)c1ccc(C[P+](c2ccco2)(c2ccco2)c2ccco2)cc1,> 50,18.1,–,–
CCCC[P+](CCCC)(CCCC)Cc1ccc(C(=O)c2ccc(C[P+](CCCC)(CCCC)CCCC)cc2)cc1,> 50,> 50,–,–
O=C(c1ccc(C[P+](c2ccccc2)(c2ccccc2)c2ccccn2)cc1)c1ccc(C[P+](c2ccccc2)(c2ccccc2)c2ccccn2)cc1.[Br-].[Br-],2.58,3.03,100,–
O=C(c1ccc(C[P+](c2ccccc2)(C2CCCCC2)C2CCCCC2)cc1)c1ccc(C[P+](c2ccccc2)(C2CCCCC2)C2CCCCC2)cc1.[Br-].[Br-],1.45,2.1,83.12,–
CC[P+](CC)(Cc1ccc(C(=O)c2ccc(C[P+](CC)(CC)c3ccccc3)cc2)cc1)c1ccccc1,> 50,> 50,–,–
C[P+](Cc1ccc(C(=O)c2ccc(C[P+](C)(c3ccccc3)c3ccccc3)cc2)cc1)(c1ccccc1)c1ccccc1.[Br-].[Br-],1.64,19.3,100,–
